Most compounds without a hit are left out; they make up all but 1.9% or so of the library.
Scp-1 inhibitor: Scp-1 (human) phosphatase inhibition. Q9GZU7. Recombinant Scp1, phosphopeptide, malachite green phosphate absorbance. inhibition, % at 20 µM. hit rate 0.88% among 340,000;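 active means inhibition above about 50% at 20 µM, limit read from the data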;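 further: plate controls were DMSO wells with enzyme for no effect and wells lacking enzyme for full effect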
Target sequence (Q9GZU7 76-261 limits assumed): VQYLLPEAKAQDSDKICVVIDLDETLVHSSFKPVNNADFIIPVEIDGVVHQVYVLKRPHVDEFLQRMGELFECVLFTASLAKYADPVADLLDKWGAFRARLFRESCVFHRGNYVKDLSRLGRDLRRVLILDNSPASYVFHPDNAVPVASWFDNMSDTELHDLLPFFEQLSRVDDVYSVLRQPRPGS
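System: SCP-1 catalytic domain; Reagent: Phospho 17-mer peptide substrate; Doses: one concentration, 20 µM, with 1.0% DMSO; Incubation: 45 min room-temperature reaction, 5 min colour, 30 min stabiliser; Signal: Phosphate-binding colour reagent, absorbance read at 630 nm.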
FAS-TE inh: inhibitors of human fatty acid synthase thioesterase domain; P49327; recombinant FAS-TE, OMFH fluorogenic substrate, fluorescence endpoint; inhibition, % at 15 µM; hit rate 0.67% among 360,000; AID 602261;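 active means compounds whose normalised, plate-corrected inhibition of enzyme fluorescence in the single-dose primary screen is 50% or more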;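 further: 0% = DMSO with enzyme and 100% = substrate without enzyme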
SUMO1-SIM PPI: alters human SUMO1 binding to SIM partners; inhibition, % at 20 µM; hit rate 0.33% among 360,000; SUMO1 binding to a labelled peptide, TR-FRET, 1 h; in the data active means inhibition above about 37%
Target sequence (P63165 whole entry, looked up): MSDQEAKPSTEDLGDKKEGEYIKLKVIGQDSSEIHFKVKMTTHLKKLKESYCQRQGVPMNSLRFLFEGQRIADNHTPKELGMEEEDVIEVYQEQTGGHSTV
LMPTP inh: blocks human LMPTP phosphatase. hit rate 0.22% among 360,000. P24666. AID 651560. recombinant LMPTP-A, OMFP fluorogenic substrate, fluorescence intensity. inhibition, % at 20 µM;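 active means compounds that cut the enzyme signal by at least half of the control window in the single-dose screen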;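 further: plate controls were DMSO wells with enzyme plus substrate for no effect and substrate without enzyme for full effect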
Target sequence (P24666 whole entry, looked up): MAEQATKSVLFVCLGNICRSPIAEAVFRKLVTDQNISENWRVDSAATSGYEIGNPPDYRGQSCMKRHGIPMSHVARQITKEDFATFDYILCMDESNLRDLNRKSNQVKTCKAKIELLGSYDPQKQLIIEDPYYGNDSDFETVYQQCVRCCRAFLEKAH
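Buffer or medium: Bis-Tris pH 6.0, DTT, detergent; Assay system: LMPTP-A enzyme; Quantity: 0.625 nM enzyme; Detection: endpoint fluorescence intensity; Times: 50 min dark incubation at room temperature; Controls: substrate-only low control, DMSO enzyme-plus-substrate high control; Doses: single 20 µM dose; Read-out: percent inhibition versus substrate-only and uninhibited controls; Reagent: 400 µM OMFP.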
STEP inh: STEP (human) phosphatase inhibition; recombinant STEP, OMFP fluorogenic substrate, fluorescence; inhibition, % at 20 µM; hit rate 0.25% among 360,000; AID 588621;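 active means inhibition at 20 µM, scaled per plate between control wells, above about 37%, limit read from the data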;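 further: 0% = DMSO with enzyme and substrate and 100% = substrate only without enzyme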
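Assay system: isolated STEP enzyme / Timing: 20 min at room temperature, dark / Doses: 20 µM, 1% DMSO / Technique: fluorescence intensity, excitation 480 nm, emission 540 nm / Reagent: fluorogenic phosphatase substrate OMFP at 25 µM final / Measure: percent inhibition scaled to no-enzyme and uninhibited-enzyme controls, plate-pattern corrected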
Scp1 confirm: confirmation of human Scp-1 phosphatase inhibitors | shares compounds with Scp-1 inhibitor | hit rate 61% among 2,500 | AID 540281 | inhibition, % at 20 µM | recombinant SCP-1 catalytic domain, phosphate release, malachite green absorbance;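 further: plate controls were DMSO with enzyme for no effect and buffer wells lacking enzyme for full effect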
Scp-1 MG ctr: colorimetric interference in Scp-1 counter-screen. shares compounds with Scp-1 inhibitor. Colorimetric interference counterscreen, malachite green absorbance 630 nm. apparent inhibition (interference), % at 20 µM. 2,500 tested, under 10 active. AID 540313;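 further: compounds added after enzyme reaction finished so only phosphate colour detection is probed; plate controls were DMSO wells with completed Scp-1 reaction for no effect and substrate wells lacking enzyme for full effect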
Scp-1 Tm shift: Scp-1 (human) binding by thermal shift | hit rate 25% among 1,500 | Recombinant SCP1, Sypro Orange thermal shift Tm | thermal shift relative to vanadate control, % at 40 µM | AID 540329 | shares compounds with Scp-1 inhibitor;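 active means substances whose mean melting-temperature shift, as a percentage of the reference inhibitor's shift, reaches about 5.3%, limit read from the data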;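 further: 0% = Tm of DMSO wells and 100% = Tm with sodium orthovanadate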
Starred values were filed as active, the others as inactive; x = not tested or not shown.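 How the source made its calls, unless noted: active means inhibition of at least 30% at 20 µM; inactive means the rest.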

SMILES	Scp-1 inhibitor	FAS-TE inh	SUMO1-SIM PPI	LMPTP inh	STEP inh	Scp1 confirm	Scp-1 MG ctr	others
COc1cccc(-c2cc(NC(C)=O)c3ncc(-c4ccc(OC)c(OC)c4)n3c2)c1	x	6	-4	3	-3	x	x
C[n+]1ccccc1/C=C/c1ccc(C#N)cc1	99*	-5	-8	-4	-2	89*	-11	Scp-1 Tm shift=-1
CC1(C(=O)NCc2ccccc2)CCC(=O)N1CCCn1ccnc1 (configuration not stated)	x	-11	5	-1	0	x	x
CC(C)[C@H](NS(=O)(=O)c1cccc(Cl)c1)C(=O)OCC(=O)NC(=O)CN1CCCC1=O	57*	-6	6	9	18	42*	-12	Scp-1 Tm shift=-5
CCOc1ccccc1NC(=O)Nc1cc(S(=O)(=O)N(C)C)ccc1C	73*	-2	1	-1	-2	-5	-5
O=C(Nc1nccs1)c1ccc2nccnc2c1	52*	-8	18	0	2	63*	1	Scp-1 Tm shift=-2
CCOC(=O)N1CCC(N2Cc3cccc(C(=O)NCc4ccc5c(c4)OCO5)c3C2=O)CC1	92*	19	8	3	6	65*	-12	Scp-1 Tm shift=-6
COc1cccc(C(=O)C2CCCN(C(=O)CCC3=NNC(=O)CC3)C2)c1 (configuration not stated)	4	-4	1	-2	-2	x	x
CCCCN1C(C(=O)Nc2ncccn2)=C(O)c2ccccc2S1(=O)=O	-9	-7	5	0	1	x	x
O=S1(=O)N=C(N2CCCc3ccccc32)c2ccccc21	6	0	2	-1	-2	x	x
COc1ccc2oc3cc(NCCN(C)C)ccc3c(=O)c2c1	x	-5	2	1	4	x	x
O=C(CCc1nc2sc3c(c2c(=O)[nH]1)CCCC3)NCCc1ccccc1	11	5	3	1	3	x	x
COc1ccccc1-c1noc2ncnc(Nc3cccc(C)c3C)c12	-8	8	1	0	5	x	x
Cc1cc(C)c(S(=O)(=O)NCCSCc2ccco2)c(C)c1	53*	16	4	3	2	-8	-17
C[N+](C)(C)CCCN(Cc1ccc2c(c1)OCO2)C(=O)NC1CCCCC1	91*	-10	2	-5	-4	79*	-19	Scp-1 Tm shift=-27
CCOc1ccc(NC(=O)CN(C)C(=O)C2CC(=O)N(CCc3ccccc3)C2)cc1OCC (configuration not stated)	-4	-2	-26	-7	-3	x	x
Cc1ccc(NC(=O)/C=C/c2ccco2)nc1	63*	-6	-11	0	-3	34*	-15	Scp-1 Tm shift=-5
Cc1ccc(S(=O)(=O)N2CCCC2C(=O)OCc2ccco2)cc1 (configuration not stated)	77*	0	11	0	2	69*	-8	Scp-1 Tm shift=2
CCn1c(NC)cc(=O)n(C)c1=O	79*	-6	24	0	-1	-12	-6
CC(=O)c1ccc(C(=O)Nc2nnc(-c3ccc(Cl)cc3)o2)cc1	54*	1	16	7	6	43*	-17	Scp-1 Tm shift=2
Cc1cc2c(Nc3cccc(O)c3)ncnc2s1	-5	-4	5	0	-2	x	x
C=CCn1c(COc2cc(C)ccc2C(C)C)nnc1SCC(=O)c1c(N)n(C)c(=O)n(C)c1=O	52*	5	2	1	-2	11	-1
O=C(N/N=C/c1ccc2c(c1)OCO2)c1cc2ccccc2o1	-1	-5	0	-1	-2	x	x
CN1CCN(c2ccc(Nc3ccnc4cc(Cl)ccc34)cc2)CC1	8	-4	-16	15	1	x	x
O=C(O)c1cccc(NC(=S)NC(=O)c2ccc(-c3ccccc3)cc2)c1	-3	-2	1	1	0	x	x
SMILES	Scp-1 inhibitor	FAS-TE inh	SUMO1-SIM PPI	LMPTP inh	STEP inh	Scp1 confirm	Scp-1 MG ctr	others
CCOc1ccccc1CN1CCNC(=O)C1CC(=O)NC1CCCCCCC1 (configuration not stated)	-2	4	5	0	0	x	x
COc1ccc(Cn2c(-c3ccco3)nc3oc4ccccc4c(=O)c3c2=O)cc1	33	-2	-5	4	-2	x	x
O=S(=O)(NCc1csc(-c2cccs2)n1)c1cccc(C(F)(F)F)c1	-15	48	-10	2	0	x	x
C[C@H](CO)N1C[C@H](C)[C@@H](CN(C)C(=O)Nc2ccccc2)Oc2c(NC(=O)c3ccncc3)cccc2C1=O	88*	-6	-1	1	-2	4	-19
Cc1cc(F)ccc1C(O)c1ncc(-c2cccc3ccccc23)[nH]1 (configuration not stated)	x	2	-7	-1	3	x	x
COC(=O)c1ccccc1NC(=O)c1cc[n+]([O-])cc1	0	-6	-6	-1	2	x	x
CCCCCC(=O)Nc1cccc(C2=NOC3(C2)C[C@@H](C(N)=O)N(C(=O)c2ccc(Cl)cc2)C3)c1 (some centres not stated)	66*	0	0	0	-1	-14	-16
CCc1cccc(NC(=O)CCCCCC2NC(=O)NC2C)c1 (configuration not stated)	-7	-6	2	-2	-2	-19	-16
CCn1nc(NC(=O)COC)c2cc3cc(C)ccc3nc21	33	1	-20	0	-4	x	x
Cc1ccccc1/C=C/c1cccc[n+]1C	93*	-6	-9	-1	-1	-23	-20
CCSc1nc2c([nH]1)c(=O)n(C)c(=S)n2C	61*	-4	13	44	6	75*	-21	Scp-1 Tm shift=4
CCOc1ccccc1-c1nc2c(s1)CCc1onc(-c3ccc(OC)cc3)c1-2	81*	26	9	3	0	-21	-24
O=C1NC(=Nc2ccccc2)S/C1=C/c1cccs1	76*	2	-11	24	6	59*	-13	Scp-1 Tm shift=3
Cc1ccc(N2C(=O)C3CCCN3C2=S)c(C)c1 (configuration not stated)	-4	-7	2	0	-2	x	x

Compound activity from PubChem.
